Measured values taken from ChEMBL document CHEMBL1156177, “Conjugates of plumbagin and phenyl-2-amino-1-thioglucoside inhibit MshB, a deacetylase involved in the biosynthesis of mycothiol” (Bioorg Med Chem, 2010).

B1: 1D-myo-inositol 2-acetamido-2-deoxy-alpha-D-glucopyranoside deacetylase (Mycobacterium tuberculosis), P9WJN3 (protein)
chain: MSETPRLLFVHAHPDDESLSNGATIAHYTSRGAQVHVVTCTLGEEGEVIGDRWAQLTADHADQLGGYRIGELTAALRALGVSAPIYLGGAGRWRDSGMAGTDQRSQRRFVDADPRQTVGALVAIIRELRPHVVVTYDPNGGYGHPDHVHTHTVTTAAVAAAGVGSGTADHPGDPWTVPKFYWTVLGLSALISGARALVPDDLRPEWVLPRADEIAFGYSDDGIDAVVEADEQARAAKVAALAAHATQVVVGPTGRAAALSNNLALPILADEHYVLAGGSAGARDERGWETDLLAGLGFTASGT

Experiments:
[1] = biological target: T1, 1D-myo-inositol 2-acetamido-2-deoxy-alpha-D-glucopyranoside deacetylase (Mycobacterium tuberculosis) (UniProt P9WJN3); experiment: Ratio of Kcat to Km for Mycobacterium tuberculosis MshB
T1 sequence (whole entry): B1 chain
Method in brief: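 GlcNAc-Ins varied 50–2000 μM with 3.26 μg purified recombinant MshB, 1.0 μmol Na-Hepes pH 7.5, 1.0 μmol NaCl in 40 μl, 10 min at 37 °C; GlcN-Ins quantified by hplc as AccQ-Fluor derivative.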

[2] = biological target: T1, 1D-myo-inositol 2-acetamido-2-deoxy-alpha-D-glucopyranoside deacetylase (Mycobacterium tuberculosis); experiment: Activity at Mycobacterium tuberculosis MshB expressed in Escherichia coli BL21 at 250 uM assessed per mg of protein by HPLC analysis
Method in brief: (§1)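 Recombinant MshB from E. coli BL21(DE3) pLysS (IPTG 0.4 mM, 18 °C) purified by DEAE, Zn-IMAC and gel filtration. Substrates (GlcNAc glycosides, 250 μM for single-point comparison) incubated with 8.15 μg MshB, 1 μmol NaCl, 1 μmol Hepes pH 7.5 in 40 μl, 10 min, 37 °C; product quantified by C-18 hplc (UV for phenyl aglycons, dansylated for cyclohexyl) against complete-cleavage calibration curves.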

[3] = test system: Mycolicibacterium smegmatis; experiment: Inhibition of Mycobacterium smegmatis Mca at 250 uM after 10 mins by HPLC analysis
Method in brief: (§2)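 Native Mca purified from M. smegmatis by (NH4)2SO4 cut (15–50%), DEAE, hydroxyapatite and size-exclusion HPLC. 8.0 nmol of the bimane substrate MSmB and 8.0 nmol inhibitor (250 µM each) in Na-Hepes pH 7.5 with NaCl, 40 µl final volume, run 10 min at 37 °C. Stopped with acetonitrile/TFA and 60 °C for 10 min. Product read by C-18 HPLC with fluorescence detection (ex 396/em 482 nm).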

[4] = biological target: T1, 1D-myo-inositol 2-acetamido-2-deoxy-alpha-D-glucopyranoside deacetylase (Mycobacterium tuberculosis); experiment: Inhibition of Mycobacterium tuberculosis MshB expressed in Escherichia coli BL21 at 500 uM after 10 mins by HPLC analysis
Method in brief: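 Recombinant MshB (E. coli BL21(DE3) pLysS, purified) assayed with GlcNAc-Ins and inhibitor, each at 500 μM, in 40 μl with 1.0 μmol Na-Hepes pH 7.5, 1.0 μmol NaCl, 3.26 μg MshB; 10 min at 37 °C; stopped with acetonitrile/TFA, 60 °C 10 min; GlcN-Ins measured by C-18 hplc as AccQ-Fluor derivative; percent inhibition.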

[5] = biological target: T2, 1D-myo-inositol 2-acetamido-2-deoxy-alpha-D-glucopyranoside deacetylase (Mycobacterium tuberculosis, UniProt P9WJN3); experiment: Inhibition of Mycobacterium tuberculosis MshB expressed in Escherichia coli BL21 after 10 mins by HPLC analysis
T2 sequence (P9WJN3 whole entry): B1 chain

[6] = test system: Mycolicibacterium smegmatis; experiment: Activity at Mycobacterium smegmatis Mca by HPLC analysis; method in brief: as §2
[7] = substrate: CC(=O)N[C@@H]1[C@@H](O)[C@H](O)[C@@H](CO)O[C@@H]1Sc1ccccc1; experiment: (§3) Activity at Mycobacterium tuberculosis MshB expressed in Escherichia coli BL21 assessed per mg of protein by HPLC analysis; method in brief: as §1
[8] = substrate: CC(=O)N[C@H]1[C@@H](O[C@@H]2[C@H](O)[C@H](O)[C@@H](O)[C@H](O)[C@H]2O)O[C@H](CO)[C@@H](O)[C@@H]1O; experiment: as §3; method in brief: as §1
[9] = substrate: CC(=O)N[C@@H]1[C@@H](O)[C@H](O)[C@@H](CO)O[C@@H]1Sc1ccccc1; experiment: (§4) Activity at Mycobacterium tuberculosis MshB expressed in Escherichia coli BL21 by HPLC analysis; method in brief: as §1
[10] = substrate: CC(=O)N[C@H]1[C@@H](O[C@@H]2[C@H](O)[C@H](O)[C@@H](O)[C@H](O)[C@H]2O)O[C@H](CO)[C@@H](O)[C@@H]1O; experiment: as §4; method in brief: as §1

Row | Molecule | inhibition [3] [%] | inhibition [4] [%] | also measured
1 | CC(=O)N[C@@H]1[C@@H](O)[C@H](O)[C@@H](CO)O[C@@H]1Sc1ccccc1 | – | – | Ratio [1]: 69.4 M⁻¹ s⁻¹; Activity [2]: 27 nmol/min/mg
2 | OC[C@H]1O[C@H](OC2CCCCC2)[C@H](CC2CO2)[C@@H](O)[C@@H]1O (stereo partly drawn) | 19.4 | 19.7 | –
3 | CC(=O)N[C@@H]1[C@@H](O)[C@H](O)[C@@H](CO)O[C@H]1SCc1ccccc1 | 0 | 13.3 | –
4 | CC(=N)N[C@@H]1[C@@H](O)[C@H](O)[C@@H](CO)O[C@@H]1SC1CCCCC1 | 6.8 | 0 | –
5 | N[C@@H]1[C@@H](O)[C@H](O)[C@@H](CO)O[C@@H]1Sc1ccccc1 | 17 | 6.1 | –
6 | CC1=C(CCCCCC(=O)N[C@@H]2[C@@H](O)[C@H](O)[C@@H](CO)O[C@@H]2Sc2ccccc2)C(=O)c2c(O)cccc2C1=O | 44.5 | 94.8 | Ki [5]: 16.8 µM
7 | CC(=O)N[C@@H]1[C@@H](O)[C@H](O)[C@@H](CO)O[C@H]1Sc1ccccc1 | 0 | 15.1 | –
8 | C=CC[C@H]1[C@@H](OC2CCCCC2)O[C@H](CO)[C@@H](O)[C@@H]1O | 73.8 | 0 | –
9 | CC(=O)N[C@@H](CSSc1ccc2cc(O)ccc2c1)C(=O)NC1[C@@H](OC2[C@H](O)[C@H](O)C(O)[C@@H](O)[C@H]2O)O[C@H](CO)[C@@H](O)[C@@H]1O (stereo partly drawn) | – | – | Km [6]: 328 µM
10 | CC(=O)N[C@@H]1[C@@H](O)[C@H](O)[C@@H](CO)O[C@@H]1SC1CCCCC1 | – | – | Activity [2]: 6.11 nmol/min/mg
11 | CC(=O)N[C@H]1[C@@H](O[C@@H]2[C@H](O)[C@H](O)[C@@H](O)[C@H](O)[C@H]2O)O[C@H](CO)[C@@H](O)[C@@H]1O | – | – | Ratio [1]: 690 M⁻¹ s⁻¹; Activity [2]: 106 nmol/min/mg
12 | C=CC[C@H]1[C@H](OC2CCCCC2)O[C@H](CO)[C@@H](O)[C@@H]1O | 9.3 | 0 | –
13 | CC(=O)N[C@H]1[C@@H](OC2CCCCC2)O[C@H](CO)[C@@H](O)[C@@H]1O | – | – | Activity [2]: 6.07 nmol/min/mg
14 | CC(=O)N[C@@H]1[C@@H](O)[C@H](O)[C@@H](CO)O[C@@H]1Sc1ccc([N+](=O)[O-])cc1[N+](=O)[O-] | 0 | 29.4 | –
15 | O=C(Nc1ccccc1)N[C@@H]1[C@@H](O)[C@H](O)[C@@H](CO)O[C@@H]1SC1CCCCC1 | 15 | 17 | –
16 | CC(O)C[C@H]1[C@@H](OC2CCCCC2)O[C@H](CO)[C@@H](O)[C@@H]1O (stereo partly drawn) | 20.5 | 11.4 | –
17 | O=C(CCl)N[C@@H]1[C@@H](O)[C@H](O)[C@@H](CO)O[C@@H]1SC1CCCCC1 | 0 | 14.9 | –
18 | CS(=O)(=O)N[C@@H]1[C@@H](O)[C@H](O)[C@@H](CO)O[C@@H]1SC1CCCCC1 | 0 | 0 | –
19 | OC[C@H]1O[C@H](OC2CCCCC2)[C@@H]2CC(O)CO[C@H]2[C@@H]1O (stereo partly drawn) | 35 | 6.6 | –
20 | N[C@@H]1[C@@H](O)[C@H](O)[C@@H](CO)O[C@@H]1SC1CCCCC1 | 0 | 16.4 | –
21 | CO[C@H]1OCC(S[C@H]2O[C@H](CO)[C@@H](O)[C@H](O)[C@H]2NC(C)=O)C[C@H]1O (stereo partly drawn) | 27 | 0 | –
22 | CCC[C@H]1[C@@H](OC2CCCCC2)O[C@H](CO)[C@@H](O)[C@@H]1O | 22 | 0 | –
23 | CC(=O)C[C@H]1[C@@H](OC2CCCCC2)O[C@H](CO)[C@@H](O)[C@@H]1O | 17.2 | 6.7 | –
24 | CC1=C(CCCCC(=O)N[C@@H]2[C@@H](O)[C@H](O)[C@@H](CO)O[C@@H]2Sc2ccccc2)C(=O)c2c(O)cccc2C1=O | 23.2 | 81.4 | Ki [5]: 94 µM
25 | CC1=C(CCC(=O)N[C@@H]2[C@@H](O)[C@H](O)[C@@H](CO)O[C@@H]2Sc2ccccc2)C(=O)c2c(O)cccc2C1=O | 28.8 | 57.4 | Ki [5]: 167 µM
26 | CC1=C(CCCC(=O)N[C@@H]2[C@@H](O)[C@H](O)[C@@H](CO)O[C@@H]2Sc2ccccc2)C(=O)c2c(O)cccc2C1=O | 37.8 | 81.6 | –
27 | B1 | – | – | Vmax [7]: 214 nmol/min/mg; Vmax [8]: 437 nmol/min/mg; Km [9]: 1700 µM; kcat [9]: 0.12 s⁻¹; Km [10]: 348 µM; kcat [10]: 0.24 s⁻¹
